# About 740 (0.21%) of roughly 350,000 compounds were called active.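 How the source made its calls: active means every replicate reaching activation of at least 50%, whatever the mean replicate activation; inconclusive means replicates that disagree or another doubt; inactive means the rest.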 This excerpt belongs to a sample that is enriched for actives.
# Assay: increased acetylated PGC1a in cells – cell-based, U2OS, AlphaScreen, signal-increasing mode, PGC1a modulator project, primary screen (AID 651723)
# Conditions: U2OS PGC1a acetylation AlphaScreen, overnight; at 15.6 µM; hits give high values
# In short: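 System – flag-PGC1a/GCN5 U2OS cells · Quantity – 7000 U2OS cells per well · Signal – AlphaScreen proximity luminescence, anti-acetyl-lysine antibody · Schedule – overnight compound treatment, 37 °C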
row,SMILES,activation
1,O=C(CSC1c2ccccc2-c2ccccc21)N/N=C/c1ccccc1,73% (active)
2,COC1C(O)C(C)OC(OC2CCC3(C=O)C(CCC4C3CCC3(C)C(C5=CC(=O)OC5)CCC43O)C2)C1O (configuration not stated),-82.1% (inactive)
3,CC(=O)OC1C2(CC3N4C(=O)C5(CO)SSC4(CC31O)C(=O)N5C)OC(C)C(C)(C)C2=O (configuration not stated),-60.7% (inactive)
4,O=C(c1cc(S(=O)(=O)N2CCOCC2)ccc1F)N1CCC2(CC1)OCCO2,-52.8% (inactive)
5,CCC(C)(O)C(=O)OC1C(=O)OC2CC3C(C)=CC(=O)C(O)C3(C)C3C4(O)OCC23C1C(C)C4O (configuration not stated),-80% (inactive)
6,c1ccc(C(CN2CCCCC2)c2ccccc2)cc1,-40.7% (inactive)
7,CN(C)CC1Oc2ccccc2OC1(O)c1ccccc1 (configuration not stated),249% (active)

# — PubChem BioAssay AID651723 (Broad Institute, 2012)
